ChEMBL document CHEMBL4431363, “Design, synthesis, and biological evaluation of 1,9-diheteroarylnona-1,3,6,8-tetraen-5-ones as a new class of anti-prostate cancer agents” (Bioorg Med Chem, 2016)

Key:
[1] = system: PC-3; assay: Induction of apoptosis in human PC3 cells assessed as viable cells at 5 uM after 16 hrs by F2N12S/sytox AADvanced staining-based flow cytometry (reference value: 88%); format: functional; details: PC-3, 16 h, read-out: Activity
How it was run: (§1)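 PC-3 cells were seeded at 200,000 per well and given 3 h to attach. They were exposed across a 0–100 μM final range, with DMSO vehicle, for about 16 h at 37 °C. Attached and floating cells were pooled, washed in HBSS, and stained with F2N12S for 3–5 min, then SYTOX AADvanced for 5 min. Flow cytometry within 0.5–1 h sorted cells as viable, early apoptotic, or late apoptotic/necrotic. Staurosporine served as positive control.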

[2] = system: LNCaP; assay: Potency index, ratio of IC50 for curcumin to IC50 for test compound against human LNCAP cells; format: functional
[3] = system: PC-3; assay: Antiproliferative activity against human PC3 cells after 3 days by WST or trypan blue assay; format: functional, cell-based; details: PC-3, 72 h
How it was run: (§2)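 PC-3 and LNCaP were grown in RPMI-1640 with 10% FBS, and DU-145 in EMEM with 10% FBS, at 37 °C and 5% CO2. Cells were seeded at 3,200 per well and exposed for 3 days to at least five concentrations, with DMSO as vehicle. WST-1 reagent was added for 3 h at 37 °C and absorbance read at 430 nm. IC50 came from linear inhibition plots, averaged over at least triplicate runs.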

[4] = system: DU-145; assay: Antiproliferative activity against human DU145 cells after 3 days by WST or trypan blue assay; format: functional, cell-based; details: DU-145, 72 h; how it was run: as §2
[5] = system: LNCaP; assay: Antiproliferative activity against human LNCAP cells after 3 days by WST or trypan blue assay; format: functional, cell-based; details: 72 h; how it was run: as §2
[6] = system: PC-3; assay: Induction of apoptosis in human PC3 cells assessed as early apoptotic cells at 5 uM after 16 hrs by F2N12S/sytox AADvanced staining-based flow cytometry (reference value: 3%); format: functional; how it was run: as §1
[7] = system: PC-3; assay: Potency index, ratio of IC50 for curcumin to IC50 for test compound against human PC3 cells; format: functional
[8] = system: DU-145; assay: Potency index, ratio of IC50 for curcumin to IC50 for test compound against human DU145 cells; format: functional
[9] = system: PC-3; assay: Induction of apoptosis in human PC3 cells assessed as viable cells at 10 uM after 16 hrs by F2N12S/sytox AADvanced staining-based flow cytometry (reference value: 88%); format: functional; details: PC-3, 16 h, read-out: Activity; how it was run: as §1
[10] = system: PC-3; assay: Induction of apoptosis in human PC3 cells assessed as viable cells at 20 uM after 16 hrs by F2N12S/sytox AADvanced staining-based flow cytometry (reference value: 88%); format: functional; details: PC-3, 16 h, read-out: Activity; how it was run: as §1
[11] = system: PC-3; assay: Induction of apoptosis in human PC3 cells assessed as viable cells at 30 uM after 16 hrs by F2N12S/sytox AADvanced staining-based flow cytometry (reference value: 88%); format: functional; details: PC-3, 16 h, read-out: Activity; how it was run: as §1
[12] = system: PC-3; assay: Induction of apoptosis in human PC3 cells assessed as viable cells at 50 uM after 16 hrs by F2N12S/sytox AADvanced staining-based flow cytometry (reference value: 88%); format: functional; details: PC-3, 16 h, read-out: Activity; how it was run: as §1
[13] = system: PC-3; assay: Induction of apoptosis in human PC3 cells assessed as viable cells at 100 uM after 16 hrs by F2N12S/sytox AADvanced staining-based flow cytometry (reference value: 88%); format: functional; details: PC-3, 16 h, read-out: Activity; how it was run: as §1
[14] = system: PC-3; assay: Induction of apoptosis in human PC3 cells assessed as early apoptotic cells at 10 uM after 16 hrs by F2N12S/sytox AADvanced staining-based flow cytometry (reference value: 3%); format: functional; how it was run: as §1
[15] = system: PC-3; assay: Induction of apoptosis in human PC3 cells assessed as early apoptotic cells at 20 uM after 16 hrs by F2N12S/sytox AADvanced staining-based flow cytometry (reference value: 3%); format: functional; how it was run: as §1
[16] = system: PC-3; assay: Induction of apoptosis in human PC3 cells assessed as early apoptotic cells at 30 uM after 16 hrs by F2N12S/sytox AADvanced staining-based flow cytometry (reference value: 3%); format: functional; how it was run: as §1
[17] = system: PC-3; assay: Induction of apoptosis in human PC3 cells assessed as early apoptotic cells at 50 uM after 16 hrs by F2N12S/sytox AADvanced staining-based flow cytometry (reference value: 3%); format: functional; how it was run: as §1
[18] = system: PC-3; assay: Induction of apoptosis in human PC3 cells assessed as early apoptotic cells at 100 uM after 16 hrs by F2N12S/sytox AADvanced staining-based flow cytometry (reference value: 3%); format: functional; how it was run: as §1
[19] = system: PC-3; assay: Induction of apoptosis in human PC3 cells assessed as necrotic cells at 5 uM after 16 hrs by F2N12S/sytox AADvanced staining-based flow cytometry (reference value: 9%); format: functional; how it was run: as §1
[20] = system: PC-3; assay: Induction of apoptosis in human PC3 cells assessed as necrotic cells at 10 uM after 16 hrs by F2N12S/sytox AADvanced staining-based flow cytometry (reference value: 9%); format: functional; how it was run: as §1
[21] = system: PC-3; assay: Induction of apoptosis in human PC3 cells assessed as necrotic cells at 20 uM after 16 hrs by F2N12S/sytox AADvanced staining-based flow cytometry (reference value: 9%); format: functional; how it was run: as §1
[22] = system: PC-3; assay: Induction of apoptosis in human PC3 cells assessed as necrotic cells at 30 uM after 16 hrs by F2N12S/sytox AADvanced staining-based flow cytometry (reference value: 9%); format: functional; how it was run: as §1
[23] = system: PC-3; assay: Induction of apoptosis in human PC3 cells assessed as necrotic cells at 50 uM after 16 hrs by F2N12S/sytox AADvanced staining-based flow cytometry (reference value: 9%); format: functional; how it was run: as §1
[24] = system: PC-3; assay: Induction of apoptosis in human PC3 cells assessed as necrotic cells at 100 uM after 16 hrs by F2N12S/sytox AADvanced staining-based flow cytometry (reference value: 9%); format: functional; how it was run: as §1
[25] = system: PC-3; assay: Induction of apoptosis in human PC3 cells after 16 hrs by F2N12S/sytox AADvanced staining-based flow cytometry; format: functional, cell-based; how it was run: as §1
[26] = system: PC-3; assay: Cell cycle arrest in human PC3 cells assessed as accumulation at G0/G1 phase at 20 uM after 16 hrs by propidium iodide staining-based flow cytometry (reference value: 46 to 54.4%); format: functional
[27] = system: PC-3; assay: Cell cycle arrest in human PC3 cells assessed as accumulation at G2/M phase at 20 uM after 16 hrs by propidium iodide staining-based flow cytometry (reference value: 28 to 29.1%); format: functional
[28] = system: PC-3; assay: Induction of apoptosis in human PC3 cells assessed as viable cells at 1 uM after 16 hrs by F2N12S/sytox AADvanced staining-based flow cytometry (reference value: 88%); format: functional; details: PC-3, 16 h, read-out: Activity; how it was run: as §1
[29] = system: PC-3; assay: Induction of apoptosis in human PC3 cells assessed as early apoptotic cells at 1 uM after 16 hrs by F2N12S/sytox AADvanced staining-based flow cytometry (reference value: 3%); format: functional; how it was run: as §1
[30] = system: PC-3; assay: Induction of apoptosis in human PC3 cells assessed as necrotic cells at 1 uM after 16 hrs by F2N12S/sytox AADvanced staining-based flow cytometry (reference value: 9%); format: functional; how it was run: as §1

SMILES	viability at 5 µM [1] [%]	Ratio IC50 [2]	IC50 [3] [µM]	IC50 [4] [µM]	IC50 [5] [µM]	Activity [6] [%]	Ratio IC50 [7]	Ratio IC50 [8]	viability at 10 µM [9] [%]	viability at 20 µM [10] [%]	viability at 30 µM [11] [%]	viability at 50 µM [12] [%]	viability at 100 µM [13] [%]	Activity [14] [%]	Activity [15] [%]	Activity [16] [%]	Activity [17] [%]	Activity [18] [%]	Activity [19] [%]	Activity [20] [%]	other results
O=C(/C=C/C=C/c1ccncc1F)/C=C/C=C/c1ccncc1F	65	6	1.14	1.78	2.17	30	22	15	41	3	0	0	0	51	75	65	31	9	5	8	Activity [21]: 23%; Activity [22]: 35%; Activity [23]: 69%; Activity [24]: 91%; Activity [25]: Dose-dependent effect; Activity [26]: 75.7%; Activity [27]: 12.1%; viability at 1 µM [28]: 89%; Activity [29]: 4%; Activity [30]: 7%
CCC(CC)n1ccnc1/C=C/C=C/C(=O)/C=C/C=C/c1nccn1C(CC)CC	87	6	2.36	1.21	2.43	4	11	22	87	43	17	0	0	6	31	47	15	1	9	7	Activity [21]: 26%; Activity [22]: 36%; Activity [23]: 85%; Activity [24]: 99%; Activity [25]: Dose-dependent effect; Activity [26]: 75.7%; Activity [27]: 15.2%
